# Compound activity as filed in PubChem.
# APP 5'UTR act: activates APP 5'UTR luciferase reporter | SH-SY5Y APP 5'UTR luciferase reporter, luminescence; zero percent = DMSO vehicle wells | AID 1276 | activation, % at 2 µM | hit rate 1% among 190,000;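 active = activation above a set limit, based on mean plus 3 SD of controls, cut at about 140% in these data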
# FLuc inh counter: counter-screen for luciferase assay inhibitors: firefly luciferase inhibition | P08659 | AID 1006 | inhibition, % at 10 µM | hit rate 1.5% among 200,000 | ATPLite firefly luciferase biochemical luminescence, 10 min;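 active = inhibition above about 50% when tested at 10 µM, limit read from the data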
# Target sequence (P08659 whole entry, looked up): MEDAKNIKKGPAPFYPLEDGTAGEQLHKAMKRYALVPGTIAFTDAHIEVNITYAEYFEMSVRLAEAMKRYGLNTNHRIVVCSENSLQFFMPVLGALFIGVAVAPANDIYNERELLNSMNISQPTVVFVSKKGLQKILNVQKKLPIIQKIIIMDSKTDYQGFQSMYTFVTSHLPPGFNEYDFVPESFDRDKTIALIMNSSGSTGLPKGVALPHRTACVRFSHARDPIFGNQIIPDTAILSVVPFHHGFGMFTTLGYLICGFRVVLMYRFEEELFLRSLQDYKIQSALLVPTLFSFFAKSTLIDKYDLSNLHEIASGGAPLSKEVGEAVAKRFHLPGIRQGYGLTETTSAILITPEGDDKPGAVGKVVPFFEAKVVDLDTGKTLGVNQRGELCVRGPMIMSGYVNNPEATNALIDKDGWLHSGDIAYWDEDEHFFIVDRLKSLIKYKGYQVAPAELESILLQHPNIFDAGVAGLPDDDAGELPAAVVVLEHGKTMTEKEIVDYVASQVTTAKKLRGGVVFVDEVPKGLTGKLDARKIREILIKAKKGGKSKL
# STAT1 activator: activators of IFN-gamma induced STAT1 signaling. activation (% of control), % at 5.5 µM. hit rate 2.6% among 200,000. NIH 3T3 STAT1-luciferase reporter, luminescence; 100% = IFN-gamma alone, no compound;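 active = activation above the screen-wide mean activation plus 3 SD, cut at about 130% in these data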;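 also: raw ratio to IFN-gamma control signal so 100% means no change and 0% no light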
# NF-kB expr up: compounds increasing NF-kB expression in human neuronal cells; hit rate 1.6% among 190,000; NF-kB reporter expression; hits give high values; fold change at 12.5 µM; in the data active = fold change above about 3.3
# FLuc act counter: firefly luciferase counter-screen for stimulation assays; ATPlite luciferase biochemical, luminescence, 10 min; 0 = ATP-free wells, 1 = DMSO control; activation factor at 10 µM; 200,000 tested, under 10 active;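 active = luciferase activation factor, scaled between plate controls, of at least 2 with compound at 10 µM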
#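 System: Luciferase/luciferin detection reagent, cell-free biochemical luciferase assay | Medium: PBS buffer for ATP | Dosing: Test compounds dosed from 2 mM stocks in 100% DMSO | Timing: 10 min at ambient temperature | Signal: Luminescence measurement of luciferase light output | Evaluation: Luciferase activation, seen as luminescence increase over controls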
# STAT1 act conf: STAT1 activation, confirmation assay; shares compounds with STAT1 activator; NIH 3T3 STAT1-luciferase reporter, IFN-gamma potentiation, luminescence; 100% = IFN-gamma EC80 alone, no compound; activation (% of control), % at 5.7 µM; hit rate 97% among 1,200;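 active = activation above a set limit carried over from the earlier primary STAT1 screen, cut at about 140% in these data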;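 also: simple ratio to median IFN-gamma plus DMSO wells so 0% means no light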
# NFkB act: counter-screen for STAT1 activators: NF-kappaB activation | shares compounds with STAT1 activator | HEK293T NF-kB luciferase reporter, TNF-alpha stimulated, luminescence; 100% = TNF-alpha with vehicle only | activation (% of control), % at 5.7 µM | hit rate 43% among 1,200;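 active = activation above the mean of solvent-only control wells plus 3 SD, set per campaign, cut at about 130% in these data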;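 also: TNF-alpha given at a submaximal dose yielding about 80% of full reporter signal; values are well signal over median control so 100% means no change and 0% no light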
# STAT3 act 2: counter-screen for STAT1 activators: human STAT3 activation | shares compounds with STAT1 activator | U3A cells STAT3-luciferase reporter, IL-6, luminescence; cells lack STAT1; 100 = IL-6 alone, no compound effect | activation (% of control), % at 5.7 µM | hit rate 46% among 1,200 | AID 1316;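 active = activation above the solvent-only control well mean plus 3 SD, set per plate batch, cut at about 110% in these data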;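 also: 0% = no luminescence and 100% = median IL-6 plus DMSO wells; higher means more STAT3 reporter activation so hits are non-selective activators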
# Numbers without * were called inactive; · = not tested or not shown. Only some compounds are listed: those with a hit (about 4.1% of all), similar ones and a draw of the others.
SMILES,APP 5'UTR act,FLuc inh counter,STAT1 activator,NF-kB expr up,FLuc act counter,STAT1 act conf,NFkB act,STAT3 act 2
COc1cccc(NC(=O)Nc2ccc(C(C)(C)C)cc2)c1,120,41,151*,4.3*,0.6,178*,129,110
O=S(=O)(NC1CCCCC1)c1ccc(S(=O)(=O)N2CCN3CCCC3C2)cc1 (stereo unspecified),-1,-8,102,1.1,1.1,·,·,·
COc1ccc(-c2cn3cccc(C)c3n2)cc1Br,137*,57*,172*,4.8*,0.4,191*,130,102
CCOC(=O)C1CCCN(C(=O)c2ccc(CNS(=O)(=O)c3ccc(C)cc3)cc2)C1 (stereo unspecified),-14,-1,95,1.2,1,·,·,·
Cc1cc(C(=O)CN2C(=O)c3ccccc3C2=O)c(C)n1Cc1cccs1,94,62*,161*,0.94,0.4,193*,107,110
O=C(O)c1ccc(N/N=C/c2ccc(F)c(F)c2)cc1,159*,9,162*,5.3*,0.9,211*,101,129*
CCc1ccc(NC(=O)c2cnn(-c3ccccc3)c2C)cc1,155*,29,185*,5.9*,0.7,252*,114,87
O=C(O/N=C(\c1ccccc1)c1ccncc1)c1ccccc1F,16,-7,104,0.86,1.1,·,·,·
Cc1ccc(-n2c(=O)c3sccc3n(Cc3cc(=O)n4ccccc4n3)c2=O)cc1,19,0,95,1.4,1,·,·,·
CCOc1ccc(CCNC(=O)C(O)c2ccccc2)cc1 (stereo unspecified),4,-2,110,1.2,1,·,·,·
N/C(=N\OC(=O)COc1ccc(Cl)cc1Cl)c1ccncc1,175*,17,155*,6.2*,0.8,206*,146*,124*
CCN(CCNC(=O)c1ccc2nc(-c3ccccc3NC(C)=O)c(=O)[nH]c2c1)c1ccccc1,3,-6,99,1,1.1,·,·,·
Cc1ccc(-c2csc(/C(C#N)=C/Nc3ccccc3SC(F)(F)F)n2)c(C)c1,-27,-4,99,1.4,1,·,·,·
Cc1nc2c(N=Nc3ccccc3F)c(N)nn2c(N)c1C#N,-8,4,166*,0.77,1,146*,125,123*
C=CSc1sc(Cl)c(N(C)C)c1[N+](=O)[O-],26,-4,88,1.2,1,·,·,·
COc1cc(/C=N/NC(=O)CN(Cc2ccccc2)S(=O)(=O)c2ccc3c(c2)OCCO3)ccc1O,·,-5,102,0.82,1.1,·,·,·
Cc1ccc(NC(=O)c2cc3c(s2)CCCC3)cc1,119,42,160*,8.8*,0.6,203*,154*,105
Cc1nc(Oc2ccccc2)c2oc3ccccc3c2n1,0,-8,98,1,1.1,·,·,·
COc1ccc2cc(CN(CC3COCCO3)S(=O)(=O)c3ccccc3)c(=O)[nH]c2c1 (stereo unspecified),20,-9,89,1.4,1.1,·,·,·
Cc1ncc(CN2CCN(CCC(C)C)C(CCO)C2)s1 (stereo unspecified),14,-6,94,1.1,1.1,·,·,·
O=C(Nc1ccncc1)c1sc2ccccc2c1Cl,61,16,121,1.4,0.8,·,·,·
CCC(=O)Nc1cccc(NC(=S)NC(=O)c2ccccc2)c1,45,15,151*,2.5,0.8,162*,128,114*
CCCCNS(=O)(=O)c1ccc(OC)c2ncccc12,7,-10,98,1,1.1,·,·,·
O=C(NCCC1=CCCCC1)c1ccc([N+](=O)[O-])cc1,160*,21,151*,4.8*,0.8,189*,118,160*
Cc1nn(-c2ccccc2)c(N)c1N=Nc1ccccc1,156*,10,176*,6.8*,0.9,198*,140*,141*
SMILES,APP 5'UTR act,FLuc inh counter,STAT1 activator,NF-kB expr up,FLuc act counter,STAT1 act conf,NFkB act,STAT3 act 2
C/C(=N\NC(=O)c1ccc(Br)cc1)c1ccccc1,97,50,159*,5.7*,0.5,195*,128,110
O=c1c(-c2nc3ccccc3s2)cccn1Cc1ccccc1,82,10,161*,3.7*,0.9,211*,130,106
Cc1ccc(/C=[N+](\[O-])c2ccc(N(C)C)cc2)c2nsnc12,-61,72*,162*,·,0.3,199*,137*,107
O=C(NC1=NCCS1)c1cc(-c2ccc(F)cc2)nc2ccccc12,-11,13,104,0.99,0.9,·,·,·
Brc1ccc(-c2nnc(-c3ccccc3Br)o2)cc1,169*,46,164*,0.93,0.5,216*,138*,102
NNC(=O)c1ccc2ccccc2n1,24,-5,98,1.2,1.1,·,·,·
N#Cc1nc(COc2ccc(Br)cc2)oc1NCCN1CCOCC1,2,-2,103,1.1,1,·,·,·
COc1ccc(-n2c(C)cc(/C=C(\C#N)C(=O)NCc3ccco3)c2C)cc1,17,-8,112,1,1.1,·,·,·
O=C(O)C1C2C=CC(C2)C1C(=O)N1CCN(C/C=C/c2ccccc2)CC1 (stereo unspecified),3,2,96,1.1,1,·,·,·
Cc1nn(-c2ccccc2)c(N)c1N=Nc1ccc(Cl)cc1,108,-3,155*,4.5*,1,183*,129,108
NNc1nc2c(F)cc(F)cc2s1,167*,-6,156*,1.3,1.1,128,121,116*
O=C(O)CSc1ccc2ccccc2n1,6,3,99,1.1,1,·,·,·
O=C1CC(/C=C/c2ccc(Cl)cc2)=Nc2ccccc2N1,122,48,177*,3.6*,0.5,198*,145*,120*
CCN(CC)c1ccc(NC(=O)c2ccccc2F)cc1,111,47,164*,6.1*,0.5,192*,124,96
CCOc1ccc(OCC)c(NC(=O)CCSCCc2ccccn2)c1,-9,-3,90,1,1,·,·,·
CCn1c(=N)c(C(=O)NC)cc2c(=O)n3cccc(C)c3nc21,6,-9,·,·,1.1,·,·,·
Cc1nc2ccc(Cl)cc2nc(C)/c1=N\O,158*,-6,152*,2.3,1.1,144*,126,120*
CCn1c(-c2ccc(F)cc2)cnc1SCC(=O)N1CCc2ccccc21,8,5,126,1.1,1,·,·,·
CN(C)c1ccc(NC(=O)C(=O)NCCOc2ccccc2)cc1,-16,-6,111,1.3,1.1,·,·,·
Cc1ccc(C(=O)COC(=O)c2ccc(O)cc2)cc1,149*,33,153*,6.2*,0.7,170*,121,122*
